The values below come from ChEMBL document CHEMBL1949589, “Hydrophilic pyrazine dyes as exogenous fluorescent tracer agents for real-time point-of-care measurement of glomerular filtration rate” (J Med Chem, 2011).

Series [1] is described as follows: Plasma protein binding in rat at 20 uM after 1 hr by HPLC analysis. The series is classed as ADME, cell-free. The conditions noted are these: read-out: PPB (converted). The procedure, abridged:
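20 μM compound in rat plasma, 37 °C for 1 h. Free fraction separated by 30 kDa MWCO centrifugal ultrafiltration and quantified by HPLC with fluorescence detection against external calibration standards.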

Series [2] in a line: Drug excretion in Sprague-Dawley rat urine after 6 hrs. It counts as ADME. The procedure, abridged:
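Test agent (1 mL, 2 mM in PBS) given by tail vein to conscious restrained rats in metabolic cages, urine collected at 2, 4 and 6 h with cage washes; or to rats anesthetized with Inactin 100 mg/kg ip, tracheotomized, kept on 37 °C pad, with bladder urine drawn at 6 h. Urine level by HPLC with fluorescence detection against external standards; %ID from mass balance; mean ± SEM, n=3-6.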

The next series concerns Rattus norvegicus. Description: Plasma clearance in Sprague-Dawley rat in presence of 70 mg/kg probenecid administered 10 mins prior to compound treatment. Particulars: in vivo; call rule not given here.
Series [3] can be described thus: Stability of the compound assessed as drug degradation by HPLC analysis. It counts as physicochemical.
Series [4] is described as follows: Terminal half life in Sprague-Dawley rat plasma […]. The series is classed as ADME, organism-based. The conditions noted are these: read-out: beta t1/2. Put shortly:
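Male Sprague Dawley rats (330-380 g), Inactin ip, tracheotomized, with femoral vein dosing and femoral artery sampling catheters. Dose was 1 mL of 2 mM agent; about 200 μL blood taken at 0-120 min (10 points). Plasma measured by HPLC with fluorescence detection against external standards. Terminal-phase half-life from two-compartment modeling; mean ± SEM, n=4-8.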

The species named for the next series is Mus musculus. Description: Drug uptake in mouse bladder at 300 uL after 60 mins by real-time fluorescence analysis. The conditions noted are these: in vivo, 1 h.

As to `Nc1nc(C(=O)NCCO)c(N)nc1C(=O)NCCO`, the fraction unbound at 1 h, 20 µM in series [1] is 0.88.

`Nc1nc(C(=O)NCC(O)CO)c(N)nc1C(=O)NCC(O)CO` (stereo not given) showed a urinary excretion (% of injected dose) at 6 h in series [2] of 61 % ID. Also, in series [1], the fraction unbound at 1 h, 20 µM is 0.98.

In series [2], `Nc1nc(C(=O)N[C@@H](CO)C(=O)O)c(N)nc1C(=O)N[C@@H](CO)C(=O)O` came in with a urinary excretion (% of injected dose) at 6 h of 82 % ID. Further, the fraction unbound at 1 h, 20 µM in series [1] was 1. Moreover, the CL entry in the series on Rattus norvegicus is “Not Active”. The Stability result in series [3] is on record as “Stable”. Moreover, in series [4], the half-life came out at 36 min.

In turn, `Nc1nc(C(=O)N[C@H](CC(=O)O)C(=O)O)c(N)nc1C(=O)N[C@H](CC(=O)O)C(=O)O` came in with a urinary excretion (% of injected dose) at 6 h in series [2] of 61 % ID. Moreover, in series [1], the fraction unbound at 1 h, 20 µM is 1.

Take `CCCNc1nc(C(=O)N[C@H](CO)C(=O)O)c(NCCC)nc1C(=O)N[C@H](CO)C(=O)O`: the fraction unbound at 1 h, 20 µM in series [1] is 0.26.

For `NC(=O)c1nc(NC[C@H](O)CO)c(C(N)=O)nc1NC[C@H](O)CO`, the urinary excretion (% of injected dose) at 6 h in series [2] is 25 % ID. In series [1], the fraction unbound at 1 h, 20 µM was 0.85.

As for `O=C(NCC(O)CO)c1nc(NC[C@H](O)CO)c(C(=O)NCC(O)CO)nc1NC[C@H](O)CO` (stereo not given in full), the urinary excretion (% of injected dose) at 6 h in series [2] was 88 % ID. In addition, the fraction unbound at 1 h, 20 µM in series [1] is 0.94. Besides, the Drug uptake result in the series filed under Mus musculus was “Active”. The CL entry in the series on Rattus norvegicus is reported as “Active”. Further, the Stability entry in series [3] is “Stable”. Moreover, in series [4], the half-life was 19 min.

With `O=C(NCC(O)CO)c1nc(NC[C@@H](O)CO)c(C(=O)NCC(O)CO)nc1NC[C@@H](O)CO` (stereo not given in full), the urinary excretion (% of injected dose) at 6 h in series [2] was 87 % ID. In addition, the fraction unbound at 1 h, 20 µM in series [1] is 0.96.

In series [2], `O=C(N[C@H](CO)C(=O)O)c1nc(NC[C@H](O)CO)c(C(=O)N[C@H](CO)C(=O)O)nc1NC[C@H](O)CO` had a urinary excretion (% of injected dose) at 6 h of 85 % ID. The fraction unbound at 1 h, 20 µM in series [1] was 1. In the series on Rattus norvegicus, the CL result was “Active”. Moreover, in series [3], the Stability result was “Stable”. Moreover, in series [4], the half-life came out at 20 min.

For `CNC(=O)c1c(I)c(NC(C)=O)c(I)c(C(=O)O)c1I` [IOTHALAMIC ACID], the urinary excretion (% of injected dose) at 6 h in series [2] stood at 80 % ID. The fraction unbound at 1 h, 20 µM in series [1] was 0.9. Besides, the CL result in the series on Rattus norvegicus is listed as “Active”. The half-life in series [4] was determined as 32 min.

For `Nc1nc(C(=O)N[C@H](CO)C(=O)O)c(N)nc1C(=O)N[C@H](CO)C(=O)O` [RELMAPIRAZIN], the urinary excretion (% of injected dose) at 6 h in series [2] stood at 90 % ID. The fraction unbound at 1 h, 20 µM in series [1] is 1. For the same compound, the CL result in the series on Rattus norvegicus was “Active”. Moreover, the Stability entry in series [3] was “Stable”. In addition, in series [4], the half-life came out at 29 min.
